In ChEMBL document CHEMBL1123783, “Synthesis and anticonvulsant activity of analogues of 4-amino-N-(1-phenylethyl)benzamide” (J Med Chem, 1987):

How the values were obtained:
[1] = tested on: Mus musculus; experiment: Compound was evaluated for anticonvulsant activity against subcutaneous pentylenetetrazole-induced convulsions; type: functional; conditions: sc
Procedure, shortened: (§1)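 Male Carworth Farms number-one mice were dosed ip in 30% PEG 400, at 30, 100 or 300 mg/kg (sometimes 600 mg/kg). Pentylenetetrazole, 85 mg/kg as a 0.5% solution, was injected subcutaneously in the posterior midline. Protection meant no episode of clonic spasms lasting at least 5 s during a 30-min observation period.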

[2] = organism: Mus musculus; experiment: Compound was evaluated for anticonvulsant activity against maximal electric shock induced seizures; type: functional
Procedure, shortened: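 Male Carworth Farms number-one mice received the compound ip in 30% polyethylene glycol 400 before maximal electroshock testing, at several dose levels. The median effective dose (ED50) was obtained by the graphical method.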

[3] = tested on: Mus musculus; experiment: Compound was evaluated for anticonvulsant activity against maximal electric shock (MES) induced convulsions after 30 minutes at a dose of 100 mg/kg; type: functional
[4] = tested on: Mus musculus; experiment: Compound was evaluated for anticonvulsant activity against maximal electric shock (MES) induced convulsions after 4 hr at a dose of 300 mg/kg; type: functional
[5] = tested on: Mus musculus; experiment: Compound was evaluated for anticonvulsant activity against subcutaneous pentylenetetrazole-induced convulsions after 30 minutes at a dose of 300 mg/kg; type: functional; procedure, shortened: as §1
[6] = Compound was evaluated for anticonvulsant activity by rotarod procedure; type: ADME, organism-based; conditions: mouse, in vivo
Procedure, shortened: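 Male Carworth Farms mice were dosed ip in 30% PEG 400 and then placed on a knurled plastic rod 1 in. in diameter, rotating at 6 rpm. Neurotoxicity was failure to stay on the rod for 1 min. TD50 was derived graphically.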

[7] = tested on: Mus musculus; experiment: Compound was evaluated for toxicity by rotarod assay method after 30 minutes at a dose of 300 mg/kg; type: organism-based; design: dose 300 mg/kg; conditions: in vivo, 0.5 h
Procedure, shortened: (§2)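 Male Carworth Farms number-one mice received test compound intraperitoneally in 30% polyethylene glycol 400 at 30, 100 and 300 mg/kg, with 600 mg/kg in some cases. Neurological deficit was read at 30 min or 4 h after dosing on a 1-in.-diameter knurled plastic rod turning at 6 rpm. Toxicity was scored as failure to stay on the rod for 1 min.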

[8] = tested on: Mus musculus; experiment: Compound was evaluated for toxicity by rotarod assay method after 4 hr; C indicates no activity at 300 mg/kg.; type: organism-based; design: dose 300 mg/kg; conditions: in vivo; procedure, shortened: as §2
[9] = Protective index is the ratio of TD50 to ED50; type: ADME; conditions: for selectivity ratio: read-out: Protective index
Procedure, shortened: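 Protective index was calculated as rotorod TD50 divided by anti-MES ED50. Both were graphical median doses from ip dosing in 30% PEG 400 in male Carworth Farms mice.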

[10] = tested on: Mus musculus; experiment: Compound was evaluated for anticonvulsant activity against subcutaneous pentylenetetrazole-induced convulsions after 4 hr; C indicates no activity at 300 mg/kg.; type: functional, organism-based; design: dose 300 mg/kg; procedure, shortened: as §1
[11] = tested on: Mus musculus; experiment: Compound was evaluated for anticonvulsant activity against subcutaneous pentylenetetrazole-induced convulsions after 30 minutes; C indicates no activity at 300 mg/kg.; type: functional, organism-based; design: dose 300 mg/kg; procedure, shortened: as §1
[12] = tested on: Mus musculus; experiment: Compound was evaluated for anticonvulsant activity against maximal electric shock (MES) induced convulsions after 30 minutes; C indicates no activity at 300 mg/kg.; type: functional, organism-based; design: dose 300 mg/kg
[13] = tested on: Mus musculus; experiment: Compound was evaluated for anticonvulsant activity against maximal electric shock (MES) induced convulsions after 4 hr; C indicates no activity at 300 mg/kg.; type: functional, organism-based; design: dose 300 mg/kg
[14] = tested on: Mus musculus; experiment: Compound was evaluated for anticonvulsant activity against subcutaneous pentylenetetrazole-induced convulsions after 30 minutes;C is inactive at 300 mg/kg.; type: functional, organism-based; design: dose 300 mg/kg; procedure, shortened: as §1
[15] = tested on: Mus musculus; experiment: Compound was evaluated for anticonvulsant activity against subcutaneous pentylenetetrazole-induced convulsions after 4 hr; C is inactive at 300 mg/kg.; type: functional, organism-based; design: dose 300 mg/kg; procedure, shortened: as §1
[16] = tested on: Mus musculus; experiment: Compound was evaluated for anticonvulsant activity against maximal electric shock (MES) induced convulsions after 30 minutes;C is inactive at 300 mg/kg.; type: functional, organism-based; design: dose 300 mg/kg
[17] = tested on: Mus musculus; experiment: Compound was evaluated for anticonvulsant activity against maximal electric shock (MES) induced convulsions after 4 hr; C is inactive at 300 mg/kg.; type: functional, organism-based; design: dose 300 mg/kg
[18] = tested on: Mus musculus; experiment: Compound was evaluated for toxicity by rotarod assay method after 30 minutes; C is inactive at 300 mg/kg.; type: organism-based; design: dose 300 mg/kg; conditions: in vivo, 0.5 h; procedure, shortened: as §2
[19] = tested on: Mus musculus; experiment: Compound was evaluated for toxicity by rotarod assay method after 4 hr; C is inactive at 300 mg/kg.; type: organism-based; design: dose 300 mg/kg; conditions: in vivo; procedure, shortened: as §2
[20] = tested on: Mus musculus; experiment: Compound was evaluated for anticonvulsant activity against subcutaneous pentylenetetrazole-induced convulsions after 4 hr at a dose of 300 mg/kg; type: functional; procedure, shortened: as §1
[21] = tested on: Mus musculus; experiment: Compound was evaluated for toxicity by rotarod assay method after 30 minutes; C indicates no activity at 300 mg/kg.; type: organism-based; design: dose 300 mg/kg; conditions: in vivo, 0.5 h; procedure, shortened: as §2
[22] = tested on: Mus musculus; experiment: Compound was evaluated for anticonvulsant activity against maximal electric shock (MES) induced convulsions after 4 hr at a dose of 100 mg/kg; type: functional
[23] = tested on: Mus musculus; experiment: Compound was evaluated for toxicity by rotarod assay method after 30 minutes at a dose of 100 mg/kg; type: organism-based; design: dose 100 mg/kg; conditions: in vivo, 0.5 h; procedure, shortened: as §2
[24] = tested on: Mus musculus; experiment: Compound was evaluated for toxicity by rotarod assay method after 4 hr at a dose of 300 mg/kg; type: organism-based; design: dose 300 mg/kg; conditions: in vivo; procedure, shortened: as §2
[25] = tested on: Mus musculus; experiment: Compound was evaluated for anticonvulsant activity against maximal electric shock (MES) induced convulsions after 30 minutes at a dose of 30 mg/kg; type: functional
[26] = tested on: Mus musculus; experiment: Compound was evaluated for anticonvulsant activity against maximal electric shock (MES) induced convulsions after 30 minutes at a dose of 300 mg/kg; type: functional
[27] = tested on: Mus musculus; experiment: Compound was evaluated for anticonvulsant activity against subcutaneous pentylenetetrazole-induced convulsions after 30 minutes; E indicates no activity at 30 mg/kg.; type: functional, organism-based; design: dose 30 mg/kg; procedure, shortened: as §1
[28] = tested on: Mus musculus; experiment: Compound was evaluated for anticonvulsant activity against subcutaneous pentylenetetrazole-induced convulsions after 4 hr; E indicates no activity at 30 mg/kg.; type: functional, organism-based; design: dose 30 mg/kg; procedure, shortened: as §1
[29] = tested on: Mus musculus; experiment: Compound was evaluated for anticonvulsant activity against maximal electric shock (MES) induced convulsions after 4 hr; E indicates no activity at 30 mg/kg.; type: functional, organism-based; design: dose 30 mg/kg
[30] = tested on: Mus musculus; experiment: Compound was evaluated for toxicity by rotarod assay method after 4 hr; E indicates no activity at 30 mg/kg.; type: organism-based; design: dose 30 mg/kg; conditions: in vivo; procedure, shortened: as §2

| SMILES | ED50 [2] [mg/kg] | Activity [3] | Activity [5] | TD50 [6] [mg/kg] | Toxicity [8] | selectivity ratio [9] | Activity [10] | Activity [14] | Activity [15] | Activity [16] | Activity [17] | Toxicity [18] | Toxicity [19] | further results |
| --- | --- | --- | --- | --- | --- | --- | --- | --- | --- | --- | --- | --- | --- | --- |
| CC(NC(=O)c1ccccc1)c1ccc(N)cc1 (stereo not drawn) | 68.2 | 3 | 2 | 190 | No activity at 300 mg/kg | 2.79 | No activity at 300 mg/kg | – | – | – | – | – | – | ED50 [1]: 126 mg/kg; Activity [4]: 2; Toxicity [7]: 2; Protective index [9]: 1.51 |
| CCOC(=O)C(=O)Nc1ccc(C(=O)NC(C)c2ccccc2)cc1 (stereo not drawn) | – | – | – | – | No activity at 300 mg/kg | – | No activity at 300 mg/kg | – | – | – | – | – | – | Activity [11]: No activity at 300 mg/kg; Activity [12]: No activity at 300 mg/kg; Activity [13]: No activity at 300 mg/kg; Toxicity [7]: 2 |
| CC(NC(=O)c1ccc(N(C)C)cc1)c1ccccc1 (stereo not drawn) | – | – | – | – | – | – | – | No activity at 300 mg/kg | No activity at 300 mg/kg | No activity at 300 mg/kg | No activity at 300 mg/kg | No activity at 300 mg/kg | No activity at 300 mg/kg | – |
| CNc1ccc(C(=O)NC(C)c2ccccc2)cc1 (stereo not drawn) | – | 3 | 2 | – | No activity at 300 mg/kg | – | – | – | – | – | – | – | – | Activity [20]: 2; Activity [4]: 2; Toxicity [21]: No activity at 300 mg/kg |
| CNc1ccc(C(=O)NCc2ccccc2)cc1 | – | – | – | – | – | – | – | No activity at 300 mg/kg | No activity at 300 mg/kg | No activity at 300 mg/kg | No activity at 300 mg/kg | No activity at 300 mg/kg | No activity at 300 mg/kg | – |
| CCC(NC(=O)c1ccc(N)cc1)c1ccccc1 (stereo not drawn) | 54.3 | 3 | 2 | 95.4 | – | 1.76 | – | – | – | – | – | – | – | Activity [20]: 2; ED50 [1]: 54.1 mg/kg; Activity [22]: 3; Toxicity [23]: 3; Toxicity [24]: 2 |
| Cc1ccc(C(C)NC(=O)c2ccc(N)cc2)cc1 (stereo not drawn) | – | – | – | – | – | – | – | No activity at 300 mg/kg | No activity at 300 mg/kg | No activity at 300 mg/kg | No activity at 300 mg/kg | No activity at 300 mg/kg | No activity at 300 mg/kg | – |
| CN(C)c1ccc(C(=O)NCCc2ccccc2)cc1 | – | – | – | – | – | – | – | No activity at 300 mg/kg | No activity at 300 mg/kg | No activity at 300 mg/kg | No activity at 300 mg/kg | No activity at 300 mg/kg | No activity at 300 mg/kg | – |
| CC(NCc1ccc(N)cc1)c1ccccc1 (stereo not drawn) | 11.1 | – | – | 15.5 | No activity at 300 mg/kg | 1.4 | No activity at 300 mg/kg | – | – | – | – | – | – | Activity [11]: No activity at 300 mg/kg; Activity [25]: 4; Activity [13]: No activity at 300 mg/kg; Toxicity [23]: 3 |
| CC(NC(=O)c1ccc(N)cc1)c1ccc(Cl)cc1 (stereo not drawn) | – | – | 2 | – | No activity at 300 mg/kg | – | – | – | – | – | – | – | – | Activity [20]: 2; Activity [26]: 2; Activity [13]: No activity at 300 mg/kg; Toxicity [21]: No activity at 300 mg/kg |
| CCCC(NC(=O)c1ccc(N)cc1)c1ccccc1 (stereo not drawn) | 93.9 | 3 | – | 378 | No activity at 300 mg/kg | 4.03 | No activity at 300 mg/kg | – | – | – | – | – | – | Activity [11]: No activity at 300 mg/kg; ED50 [1]: 78.8 mg/kg; Activity [4]: 2; Toxicity [21]: No activity at 300 mg/kg; Protective index [9]: 4.8 |
| CC(=O)Nc1ccc(C(=O)NC(C)c2ccccc2)cc1 (stereo not drawn) | – | – | – | – | – | – | – | No activity at 300 mg/kg | No activity at 300 mg/kg | No activity at 300 mg/kg | No activity at 300 mg/kg | No activity at 300 mg/kg | No activity at 300 mg/kg | – |
| CC(NC(=O)c1ccc(CN(C)C)cc1)c1ccccc1 (stereo not drawn) | 13 | – | – | 34.3 | – | 2.63 | – | – | – | – | – | – | – | Activity [27]: No activity at 30 mg/kg; Activity [28]: No activity at 30 mg/kg; Activity [25]: 4; Activity [29]: No activity at 30 mg/kg; Toxicity [30]: No activity at 30 mg/kg; Toxicity [23]: 3 |
| CC(NCc1cccc(N)c1)c1ccccc1 (stereo not drawn) | 32.4 | 3 | – | 49.7 | No activity at 300 mg/kg | 1.53 | No activity at 300 mg/kg | – | – | – | – | – | – | Activity [11]: No activity at 300 mg/kg; Activity [13]: No activity at 300 mg/kg; Toxicity [7]: 2 |
| CCCCC(NC(=O)c1ccc(N)cc1)c1ccccc1 (stereo not drawn) | 73.7 | 3 | 2 | 332 | No activity at 300 mg/kg | – | No activity at 300 mg/kg | – | – | – | – | – | – | ED50 [1]: 161 mg/kg; Activity [4]: 2; Toxicity [7]: 2; Protective index [9]: 2.06 |
| CN(C)c1ccc(C(=O)Nc2ccccc2)cc1 | – | – | – | – | – | – | – | No activity at 300 mg/kg | No activity at 300 mg/kg | No activity at 300 mg/kg | No activity at 300 mg/kg | No activity at 300 mg/kg | No activity at 300 mg/kg | – |
